Data as given in ChEMBL document CHEMBL3352437, “Novel 3,5-bis(arylidene)-4-oxo-1-piperidinyl dimers: structure-activity relationships and potent antileukemic and antilymphoma cytotoxicity” (Eur J Med Chem, 2014).
pIC50: −log10 of the molar value.

How the values were obtained:
[1] = system: Raji; test: Cytotoxicity against human Raji cells assessed as dead cells at 1 uM after 24 hrs; format: functional
How it was run: (§1)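 Dienones added as DMSO solutions to cells in RPMI medium and incubated 24 h at 37°C. Cytotoxicity was scored as cell-membrane disruption by propidium iodide staining and expressed as percentage of dead cells, averaged over three independent experiments.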

[2] = system: COLO 205; test: Cytotoxicity against human COLO205 cells assessed as inhibition of tumor growth after 24 hrs; format: functional, cell-based; conditions: COLO 205, 24 h
[3] = system: DU-145; test: Cytotoxicity against human DU145 cells assessed as dead cells at 1 uM after 24 hrs; format: functional; how it was run: as §1
[4] = Cytotoxicity against human HCT15 cells assessed as inhibition of tumor growth after 24 hrs; format: functional, cell-based; conditions: HCT-15, 24 h
[5] = system: SR; test: Antileukemic activity against human SR cells assessed as inhibition of tumor growth after 24 hrs; format: functional, cell-based
[6] = system: HCC70; test: Cytotoxicity against human HCC70 cells assessed as dead cells at 1 uM after 24 hrs; format: functional; how it was run: as §1
[7] = system: HS27; test: Cytotoxicity against human HS27 cells assessed as dead cells at 1 uM after 24 hrs; format: cell-based; conditions: hs27, 24 h
How it was run: (§2)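 Compounds added from DMSO solutions to cells in medium (RPMI; DMEM for Hs-27 fibroblasts) and incubated 24 h at 37°C. Membrane disruption scored by propidium iodide uptake. Result is percentage of dead cells, average of three independent experiments.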

[8] = Antiproliferative activity against human Molt4/C8 cells after 72 hrs by coulter counting analysis; format: functional, cell-based; conditions: MOLT-4, 72 h
How it was run: (§3)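 Cells exposed to a range of concentrations in RPMI 1640 at 37°C for 72 h. Surviving cells counted by Coulter counter. IC50 taken from concentration-response curves, mean ± SD of at least three independent experiments.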

[9] = Cytotoxicity against human HuT-102 cells assessed as dead cells at 1 uM after 24 hrs; format: functional; how it was run: as §1
[10] = system: HL-60(TB); test: Antileukemic activity against human HL-60(TB) cells assessed as inhibition of tumor growth after 24 hrs; format: functional, cell-based; conditions: HL-60, 24 h
[11] = system: HCC 2998; test: Cytotoxicity against human HCC2998 cells assessed as inhibition of tumor growth after 24 hrs; format: functional, cell-based; conditions: HCC 2998, 24 h
[12] = system: K562; test: Antileukemic activity against human K562 cells assessed as inhibition of tumor growth after 24 hrs; format: functional, cell-based; conditions: K562, 24 h
[13] = Cytotoxicity against human 22Rvl cells assessed as dead cells at 1 uM after 24 hrs; format: functional; how it was run: as §1
[14] = system: CCRF-CEM; test: Cytotoxicity against human CEM cells assessed as dead cells at 1 uM after 24 hrs; format: functional; how it was run: as §1
[15] = Antileukemic activity against human RPMI8226 cells assessed as inhibition of tumor growth after 24 hrs; format: functional, cell-based; conditions: rpmi-8226
[16] = system: MCF7; test: Cytotoxicity against human MCF7 cells assessed as dead cells at 1 uM after 24 hrs; format: functional; how it was run: as §1
[17] = Cytotoxicity against human SupT1 cells assessed as dead cells at 1 uM after 24 hrs; format: functional, SUP-T1; how it was run: as §1
[18] = system: L1210; test: Antiproliferative activity against mouse L1210 cells after 72 hrs by coulter counting analysis; format: functional, cell-based; conditions: L1210, 72 h
[19] = Cytotoxicity against human NALM6 cells assessed as dead cells at 1 uM after 24 hrs; format: functional, NALM-6; how it was run: as §1
[20] = system: HeLa; test: Antiproliferative activity against human HeLa cells after 72 hrs by coulter counting analysis; format: functional, cell-based; how it was run: as §3
[21] = Cytotoxicity against human NCI60 cells assessed as inhibition of tumor growth after 24 hrs; format: functional, cell-based; conditions: NCI60, 24 h
[22] = system: Ramos; test: Cytotoxicity against human Ramos cells assessed as dead cells at 1 uM after 24 hrs; format: functional; how it was run: as §1
[23] = Cytotoxicity against human MOLT3 cells assessed as dead cells at 1 uM after 24 hrs; format: functional, MOLT-3; how it was run: as §1
[24] = system: KM12; test: Cytotoxicity against human KM12 cells assessed as inhibition of tumor growth after 24 hrs; format: functional, cell-based; conditions: KM12, 24 h
[25] = system: BJAB; test: Cytotoxicity against human BJAB cells assessed as dead cells at 1 uM after 24 hrs; format: functional; how it was run: as §1
[26] = system: Jurkat; test: Cytotoxicity against human Jurkat cells assessed as dead cells at 1 uM after 24 hrs; format: functional; how it was run: as §1
[27] = system: CCRF-CEM; test: Antiproliferative activity against human CEM cells after 72 hrs by coulter counting analysis; format: functional, cell-based; how it was run: as §3
[28] = system: EL4; test: Cytotoxicity against mouse EL4 cells assessed as dead cells at 1 uM after 24 hrs; format: functional; how it was run: as §1
[29] = system: SW-620; test: Cytotoxicity against human SW620 cells assessed as inhibition of tumor growth after 24 hrs; format: functional, cell-based; conditions: SW-620, 24 h
[30] = Cytotoxicity against human MDA231 cells assessed as dead cells at 1 uM after 24 hrs; format: functional, MDA-MB-231; how it was run: as §1
[31] = Cytotoxicity against human MCF10A cells assessed as dead cells at 1 uM after 24 hrs; format: cell-based; conditions: mcf-10a; how it was run: as §2
[32] = system: LAPC4; test: Cytotoxicity against human LAPC4 cells assessed as dead cells at 1 uM after 24 hrs; format: functional; how it was run: as §1
[33] = system: YT; test: Cytotoxicity against human YT cells assessed as dead cells at 1 uM after 24 hrs; format: functional; how it was run: as §1

SMILES | Activity [1] | Activity [6] | Activity [7] | pIC50 [8] | Activity [9] | Activity [13] | Activity [14] | Activity [16] | Activity [17] | pIC50 [18] | Activity [19] | pIC50 [20] | Activity [22] | Activity [23] | Activity [25] | Activity [26] | pIC50 [27] | Activity [28] | Activity [30] | Activity [31] | further results
O=C1/C(=C\c2ccc(Cl)cc2)CN(C(=O)CC(=O)N2C/C(=C\c3ccc(Cl)cc3)C(=O)/C(=C/c3ccc(Cl)cc3)C2)C/C1=C\c1ccc(Cl)cc1 | 32.7% | 7.8% | 5.7% | 5.98 | 20.4% | 1.7% | 83% | 19.5% | 21.1% | 6.07 | 68.6% | 6.09 | 86.3% | 20.6% | 49.9% | 85.3% | 5.97 | 55.4% | 32.7% | 3.1% | pIC50 [2]: 7.10; Activity [3]: 40.3%; pIC50 [4]: 7.22; pIC50 [5]: 8.00; pIC50 [10]: 6.96; pIC50 [11]: 6.89; pIC50 [12]: 7.52; pIC50 [15]: 7.70; pIC50 [21]: 7.05; pIC50 [24]: 6.80; pIC50 [29]: 7.52; Activity [32]: 1%; Activity [33]: 16.8%
O=C1/C(=C/c2ccc(Cl)cc2)CN(C(=O)C(=O)N2C/C(=C\c3ccc(Cl)cc3)C(=O)/C(=C/c3ccc(Cl)cc3)C2)C/C1=C\c1ccc(Cl)cc1 | 35.7% | 8.4% | 0% | 6.53 | 31.4% | 13.6% | 59.9% | 17.8% | 18.1% | 6.26 | 59% | 6.19 | 82.9% | 0.4% | 43.1% | 78.5% | 6.10 | 52.5% | 10% | 2.2% | pIC50 [2]: 6.80; Activity [3]: 33.1%; pIC50 [4]: 6.85; pIC50 [5]: 7.70; pIC50 [10]: 6.72; pIC50 [11]: 6.51; pIC50 [12]: 6.89; pIC50 [15]: 7.30; pIC50 [21]: 6.66; pIC50 [24]: 6.68; pIC50 [29]: 6.74; Activity [32]: 27%; Activity [33]: 21.5%
O=C1/C(=C\c2ccc(F)cc2)CN(C(=O)CC(=O)N2C/C(=C\c3ccc(F)cc3)C(=O)/C(=C/c3ccc(F)cc3)C2)C/C1=C\c1ccc(F)cc1 | 35.3% | 3.1% | 0.3% | 5.80 | 58.5% | 18.8% | 92.4% | 0.2% | 24.9% | 4.96 | 51.9% | 5.25 | 78.6% | 2.6% | 61.2% | 87.1% | 5.56 | 47.7% | 0.4% | 7% | Activity [3]: 38.4%; Activity [32]: 11.1%; Activity [33]: 19.2%
Cc1ccc(/C=C2/CN(C(=O)CC(=O)N3C/C(=C\c4ccc(C)cc4)C(=O)/C(=C/c4ccc(C)cc4)C3)C/C(=C\c3ccc(C)cc3)C2=O)cc1 | 46.5% | 10.1% | 26.5% | 5.72 | 50.9% | 6.3% | 85.7% | 19.1% | 23.6% | 5.27 | 67.6% | 5.54 | 83% | 21.3% | 60.2% | 85.5% | 5.46 | 66.9% | 8.6% | 15.4% | pIC50 [2]: 6.77; Activity [3]: 21.9%; pIC50 [4]: 7.10; pIC50 [5]: 7.30; pIC50 [10]: 6.64; pIC50 [11]: 6.52; pIC50 [12]: 7.00; pIC50 [15]: 7.52; pIC50 [21]: 6.72; pIC50 [24]: 6.77; pIC50 [29]: 6.82; Activity [32]: 7%; Activity [33]: 29.1%
COc1ccc(/C=C2\CN(C(=O)C(=O)N3C/C(=C\c4ccc(OC)cc4)C(=O)/C(=C/c4ccc(OC)cc4)C3)C/C(=C\c3ccc(OC)cc3)C2=O)cc1 | 69.1% | 14.7% | 0.6% | 4.48 | 6.7% | 0% | 71.9% | 16.2% | 15.2% | 3.69 | 62.6% | 4.22 | 53.7% | 49.6% | 45.8% | 72% | 4.02 | 71.7% | 0.6% | 9.9% | Activity [3]: 11.4%; Activity [32]: 1.9%; Activity [33]: 5.8%
O=C1/C(=C\c2ccccc2)CN(CCCN2C/C(=C\c3ccccc3)C(=O)/C(=C/c3ccccc3)C2)C/C1=C\c1ccccc1 | 31.9% | 4.3% | 2.9% | 5.84 | 10% | 1.7% | 64.5% | 43.5% | 21.2% | 5.53 | 49.2% | 5.26 | 82.1% | 27.4% | 39.4% | 76.3% | 5.60 | 65.3% | 20.1% | 19.4% | pIC50 [2]: 6.72; pIC50 [4]: 6.70; pIC50 [5]: 7.40; pIC50 [10]: 6.60; pIC50 [11]: 6.74; pIC50 [12]: 7.40; pIC50 [15]: 7.40; pIC50 [21]: 6.72; pIC50 [24]: 6.80; pIC50 [29]: 7.22; Activity [32]: 5.7%; Activity [33]: 6.6%
O=C1/C(=C/c2ccc(F)cc2)CN(C(=O)C(=O)N2C/C(=C\c3ccc(F)cc3)C(=O)/C(=C/c3ccc(F)cc3)C2)C/C1=C\c1ccc(F)cc1 | 33.5% | 6.6% | 0.6% | 7.08 | 64.4% | 30.1% | 85.3% | 16.2% | 35.6% | 6.37 | 61.6% | 6.41 | 53.3% | 3.1% | 61.8% | 87.8% | 6.66 | 34.7% | 5.5% | 7.7% | pIC50 [2]: 6.20; Activity [3]: 15.2%; pIC50 [4]: 6.80; pIC50 [5]: 6.80; pIC50 [10]: 5.95; pIC50 [11]: 6.21; pIC50 [12]: 6.55; pIC50 [15]: 6.92; pIC50 [21]: 6.24; pIC50 [24]: 6.52; pIC50 [29]: 6.49; Activity [32]: 11.3%; Activity [33]: 17.1%
Cc1ccc(/C=C2\CN(C(=O)C(=O)N3C/C(=C\c4ccc(C)cc4)C(=O)/C(=C/c4ccc(C)cc4)C3)C/C(=C\c3ccc(C)cc3)C2=O)cc1 | 41.5% | 11.9% | 12% | 5.78 | 13.9% | 16.2% | 68.4% | 0% | 18.8% | 5.04 | 59.5% | 5.42 | 84.4% | 0.8% | 41.5% | 80.7% | 5.11 | 43.5% | 9.3% | 9.3% | Activity [3]: 26%; Activity [32]: 2.4%; Activity [33]: 20.1%
